The subject of data set [1] is hLTP. Particulars: cited from earlier work.
The conditions of data set [2]: humans; cited from earlier work.
In data set [3] the test system is 5xFAD mice. The data set is described as follows: hLTP in hippocampal slices from treated 5xFAD mice. The format is in vivo. Particulars: senicapoc diet for three months; to the level of Wt mice (Fig. 8F and G). In a few lines: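 5xFAD and Wt littermates aged six months were fed test compound-medicated (2400 ppm) or control diet for three months. Hippocampal slices then received high-frequency stimulation. The read-out was mean percent change in fEPSP slope from baseline, averaged 50–60 min after HFS, from 8–12 slices of 5–6 mice per group. Data are mean ± SE; two-way ANOVA with Bonferroni.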

Data set [4] has as its system 5xFAD mice. In words: Memory tasks: novel object recognition and step-through passive avoidance. The format is in vivo. The settings on record: 5xFAD mice at 9 months of age; no significant memory deficits in 5xFAD/control diet mice.
Data set [5] concerns 5xFAD mice. The data set is classed as in vivo. In a few lines:
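Six-month-old 5xFAD and Wt littermates got 2400 ppm test compound or control diet for three months (n = 9/group). Frozen 20 μm sections were stained overnight at 4°C with anti-Iba-1, CD68 or CD11b (1:200), Alexa secondaries (1:700) and FSB (400 nmol/L) for plaques. KCa3.1 was detected with APC064 or P4997 (1:3000); microglial co-localisation used three images per mouse. Imaging and analysis were blinded.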

Data set [6] can be described thus: Pharmacokinetics in mice: total plasma and brain concentrations by LC-MS. The data set is classed as in vivo. Particulars: male, C57BL/6J, mouse.
The subject of data set [7] is 5xFAD mice. In words: qPCR of acutely isolated microglia after three months of senicapoc diet. The format is in vivo. In a few lines:
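Six-month-old 5xFAD and Wt littermates were fed 2400 ppm test compound or control diet ad lib for three months (n = 9/group). Microglia were acutely isolated with anti-CD11b magnetic beads. RNA was extracted, reverse-transcribed and pre-amplified. Pro-inflammatory and M2-like transcripts (Arg1, CD206, […], IGF-1) were quantified by 2‑ΔΔCt against Actb. Groups were compared by two-way ANOVA with Bonferroni.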

For data set [8] the following is noted: cited from earlier work.
In data set [9] the test system is primary microglia. In words: AβO-induced proinflammatory activation of cultured primary microglia. The format is cell-based, mouse. In a few lines: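 Primary microglia came from mixed glia cultures and were exposed to AβO (100 nmol/L) for 24 h with test compound or vehicle. For qPCR, RNA was kit-extracted and analysed by the 2‑ΔΔCt method with Actb as reference. For p38MAPK, cells were lysed in Triton/SDS buffer with protease and phosphatase inhibitors, then immunoblotted with anti-phospho-p38MAPK and anti-p38MAPK (1:1000).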

Data set [10] can be described thus: Pharmacokinetics in rats: total plasma and brain concentrations by LC-MS. The data set is classed as in vivo. The settings on record: oral gavage 50 mg/kg, rats (Fig. 6D).
In data set [11] the target is KCa3.1 (Mus musculus, UniProt O89109). In words: Whole-cell patch-clamp on AβO-activated cultured primary microglia. The format is cell-based. The settings on record: AβO 100 nmol/L 24 h, senicapoc 1 μmol/L (Fig. 7A). An outline of the steps:
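Whole-cell patch-clamp was done on cultured primary microglia after 24 h AβO (100 nmol/L) with test compound or vehicle. An aspartate-based internal solution was used. KCa3.1 conductance was taken from the slope of the TRAM-34-sensitive KCa current between −80 and −75 mV.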
For orientation: In patch-clamp work, channel activity is measured electrically.

The conditions of data set [12]: cited from earlier work. The source holds these as a separate data set.
The test system of data set [13] is KCa3.1. The settings on record: read-out: IC50 for KCa3.1 inhibition; cited from earlier work.

SMILES strings stand for the structures. Like-named read-outs stand apart in the source and are kept apart here.

Chain of KCa3.1 (Mus musculus, UniProt O89109) (O89109 whole entry): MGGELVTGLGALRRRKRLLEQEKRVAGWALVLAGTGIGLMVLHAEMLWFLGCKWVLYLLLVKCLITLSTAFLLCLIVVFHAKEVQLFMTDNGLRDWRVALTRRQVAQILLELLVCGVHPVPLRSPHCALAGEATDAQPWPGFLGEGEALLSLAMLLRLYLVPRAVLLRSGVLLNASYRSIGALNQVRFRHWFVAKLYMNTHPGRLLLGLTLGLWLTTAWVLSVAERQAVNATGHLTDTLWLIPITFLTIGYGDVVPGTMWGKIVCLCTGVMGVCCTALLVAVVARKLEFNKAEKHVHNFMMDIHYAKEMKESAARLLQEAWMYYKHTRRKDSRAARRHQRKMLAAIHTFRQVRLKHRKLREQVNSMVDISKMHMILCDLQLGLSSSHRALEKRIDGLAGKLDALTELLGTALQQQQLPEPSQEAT

`CN(C)c1ccc(O)c2c1C[C@H]1C[C@H]3[C@H](N(C)C)C(O)=C(C(N)=O)C(=O)[C@@]3(O)C(O)=C1C2=O` [minocycline]: the “hLTP disruption by Aβ” value in data set [1] is “prevent the hLTP disruption”.

What is called half-life is the time needed for the level to fall by half in the phase considered. The IC50 is the concentration needed to halve the response being measured. Take `NC(=O)C(c1ccccc1)(c1ccc(F)cc1)c1ccc(F)cc1` [senicapoc]: the half-life is ~ 7 day in data set [2] and about 1 h in data set [6] (plasma). For the same molecule, in data set [3], the “reduced induction of hLTP in 5xFAD mice” value is “rectified”. In addition, the cognitive benefit result in data set [4] is reported as “could not be demonstrated”. For the same molecule, the “number of microglia expressing KCa3.1” value in data set [5] (medicated diet for three months (Fig. 8B)) is “significantly reduced”. Besides, the “reduction of CD11b immunoreactivity” value in data set [5] (medicated diet for three months, P < 0.001 (Fig. 8A)) worked out at 45%. The concentration at 1 h in [6] (brain, ip, 50 mg/kg) was 43 ± 8 µM. Moreover, the “expressions of proinflammatory modulators IL-1β, TNF-α, IL-6, and iNOS (qPCR)” value in data set [7] (medicated diet for three months (Fig. 8C)) is “significantly reduced”. The “markers typical of an M2-like phenotype (qPCR)” value in data set [7] (medicated diet for three months (Fig. S5)) is on record as “no changes”. In addition, in [8], the protein binding was 95%. Moreover, the AβO-induced microglial proliferation entry in data set [9] (AβO 100 nmol/L 24 h, senicapoc 1 μmol/L if not otherwise indicated (Fig. 7B)) is on record as “block”. In data set [9] (AβO 100 nmol/L 24 h, senicapoc 1 μmol/L if not otherwise indicated (Fig. 7E)), the “AβO-induced production of NO” value was “block”. In addition, in data set [9] (AβO 100 nmol/L 24 h, senicapoc 1 μmol/L, qPCR (Fig. 7C)), the “AβO-induced expression of microglial activation mediators IL-1β, IL-6 and iNOS” value is “block”. For the same molecule, the “AβO-induced activation of p38MAPK” value in [9] (AβO 100 nmol/L, senicapoc 1 μmol/L, Western blotting (Fig. 7D)) was “block”. Also, the oral availability entry in data set [10] is “roughly 60%”. For the same molecule, the “AβO-induced microglial KCa3.1 currents” value in data set [11] is “block”. In data set [12] (Phase-2 clinical trial), the “hemolysis and hemoglobin levels” value is “reduced hemolysis and increased hemoglobin levels”. The “primary clinical end-point: reduction in the rate of vaso-occlusive pain crisis” value in data set [12] (Phase-3) is “failed to achieve its primary clinical end‐point”. In [12] (Phase-3 clinical trial for sickle cell anemia), the “safety and tolerability in humans” value is “safe and well‐tolerated”. For the same molecule, in [13], the IC50 was 0.011 µM.
